Assay outcomes deposited in PubChem BioAssay by Broad Institute.
A selection: hits, their analogues and other compounds. The true share with any hit is near 3.1%.
Cneo AK release – causes C. neoformans cell lysis | adenylate kinase release luminescence, 4 h; normalised: neutral wells 0, clomiphene wells 100 | lysis activity, % at 15 µM | actives 0.2% (n = 360,000);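 active means mean lysis activity across replicates of at least 80%, whatever share of replicates individually reach that level; inactive means mean lysis activity below 80%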
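Material – Cryptococcus neoformans yeast cells · Quantity – 5 × 10^6 yeast cells/mL · Buffer or medium – YPD medium · Compound – single dose · Timing – 4 h static compound exposure, 37 °C, read 1 h post-reagent · Signal – adenylate kinase release luminescence · Read-out basis – lysis from increased AK signal · Benchmarks – Clomiphene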
E-sel inducer – induces E-selectin expression in human endothelial cells | AID 686992 | P16581 | activation, % at 7.58 µM | actives 0.37% (n = 260,000) | HUVEC E-selectin immunofluorescence imaging; normalized: neutral wells 0, TNF-alpha wells 100;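 active means mean E-selectin-positive cell signal at least 10% of the positive control, reached in at least 60% of replicates, without over 20% cell loss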
Target sequence (P16581 whole entry, looked up): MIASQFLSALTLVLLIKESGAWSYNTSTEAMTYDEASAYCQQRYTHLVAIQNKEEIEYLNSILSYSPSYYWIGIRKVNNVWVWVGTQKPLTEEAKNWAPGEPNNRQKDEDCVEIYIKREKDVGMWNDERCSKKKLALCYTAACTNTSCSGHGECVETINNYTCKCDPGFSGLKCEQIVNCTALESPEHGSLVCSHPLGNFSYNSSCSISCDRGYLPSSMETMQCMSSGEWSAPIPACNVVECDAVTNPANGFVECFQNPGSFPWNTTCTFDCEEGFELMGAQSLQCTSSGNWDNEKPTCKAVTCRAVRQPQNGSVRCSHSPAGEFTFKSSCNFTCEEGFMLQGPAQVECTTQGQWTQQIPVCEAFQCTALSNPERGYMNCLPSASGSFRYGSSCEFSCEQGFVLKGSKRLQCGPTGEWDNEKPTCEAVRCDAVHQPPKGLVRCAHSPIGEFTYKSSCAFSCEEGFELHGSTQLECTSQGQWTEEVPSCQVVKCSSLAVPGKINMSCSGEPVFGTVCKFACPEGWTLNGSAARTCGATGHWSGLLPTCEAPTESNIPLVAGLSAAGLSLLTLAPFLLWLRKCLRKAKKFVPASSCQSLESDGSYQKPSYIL
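Material: HUVEC primary endothelial cells; Amount: 3,000 cells per well; Dosing: single concentration; Medium: EGM-2 growth medium on 0.1% gelatin-coated wells; Read-out basis: percent E-selectin-positive cells; Signal: immunofluorescence imaging; Control set: TNF-alpha, DMSO.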
DENV2 CPE rescue – inhibitors of DENV2 cytopathic effect; CPE inhibition, % at 9.99 µM; actives 1.7% (n = 350,000); DENV2-infected cells, cytopathic effect rescue, plate reader; in the data active means CPE inhibition above about 20%, passing the limit was not always enough; tested in BHK-21 cells;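 further: 0% = median of neutral control wells and 100% = median of positive control wells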
rRNA inh HTS – inhibitors of bacterial rRNA selective over humanized ribosomes. E. coli WT GFP vs humanized-ribosome RFP mutants, fluorescence, 24 h; hits give low values; DMSO median 0, no signal -100. GFP signal change (wild-type ribosome), % (concentration not given with the values). actives 1.6% (n = 350,000). AID 720706;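 active means significant combined selectivity score with lowered wild-type GFP, culture density cut under 30%, mutant RFP and density less affected; inactive means any of these conditions unmet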
miR122 inh – blocks miR-122 activity in Huh7 sensor cells | activation (reporter increase), % at 12.5 µM | Huh7 miR-122 Renilla luciferase sensor, 48 h; neutral wells = 0, positive control = 100 | actives 0.3% (n = 340,000) | AID 602342;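 active means mean replicate activation score at least 90 and every replicate individually at or above 90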;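 further: higher luciferase means less miR-122 activity so hits act as miR-122 inhibitors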
* marks the source's active call; other numbers are inactive results; ? = inconclusive; / = no result given; [ ] = remark or other dose.

SMILES	Cneo AK release	E-sel inducer	DENV2 CPE rescue	rRNA inh HTS	miR122 inh
O=C(c1cccnc1)N1CC[C@@H]2[C@H]1c1cc(-c3cccc(F)c3)ccc1N[C@@H]2CO	44	1	0	-8	3[16.7 µM]
S=c1[nH]nc(SCc2ccccc2)c2[nH]cnc12	0	1	3	-17*	-1
N#Cc1cccnc1N1CCN(C(=O)c2ccccc2)CC1	1	0	52*	6	-2
CC(C)NC(=O)N(C)C[C@@H]1OCCCC[C@H](C)Oc2ccc(NC(=O)c3ccccc3)cc2C(=O)N([C@H](C)CO)C[C@@H]1C	/	-1	2	-1	-4[16.7 µM]
O=C(OCCc1ccccc1)c1cc(O)c(O)c(O)c1	-9	0	-1	-40	-6
Cc1ccc(S(=O)(=O)Nc2cccc3c2O[C@@H](CN(C)C(=O)NC(C)C)[C@H](C)CN([C@@H](C)CO)C3=O)cc1	0	1	7	0	7[16.7 µM]
CC(=O)N(C)C[C@@H]1Oc2cc(C#Cc3ccccn3)ccc2S(=O)(=O)N([C@H](C)CO)C[C@@H]1C	1	70*	-3	2	-6[16.7 µM]
O=C(Nc1nnc(Cc2ccccc2F)s1)c1ccccc1Cl	-2	0	78*	0	17
CCS(=O)(=O)N1CC(=O)N2[C@H](C1)[C@H](c1ccc(C#Cc3cccc(F)c3)cc1)[C@@H]2CO	/	/	/	2	/
CCOC(=O)c1ccc(NC(=S)Nc2ccc(C)cc2)cc1	-1	/	-2	4	-7
Cn1cc(/C=C/C(=O)N2CCCC(C(=O)c3cccc(C(F)(F)F)c3)C2)cn1 (stereo not drawn)	-1	/	-1	-29*	-2
CC1=CC(=O)C2=C(C)CCC3C(C)C(=O)OC3C12 (stereo not drawn)	0	/	22*	-1	-1
Cc1ccc(-c2ccc3c(c2)O[C@H](CN(C)Cc2ccc(F)cc2)[C@H](C)CN([C@H](C)CO)S3(=O)=O)cc1	90*	0	9	2	10[16.7 µM]
O=C(Nc1ccc(S(=O)(=O)NCCc2ccccc2)cc1)c1ccc(Br)o1	-2	/	/	/	201*
C[C@@H]1CN([C@H](C)CO)C(=O)Cc2cc(N(C)C)ccc2O[C@H]1CN(C)Cc1ccc(C(F)(F)F)cc1	-1	-8	-8	0	-5[16.7 µM]
O=C(COC(=O)c1ccccc1[N+](=O)[O-])NNC(=O)c1cccs1	3	0	1	6	/
COc1ccc2c3c([nH]c2c1)[C@H](CO)N(C(=O)C1CCCC1)CC31CN(Cc2cccc(F)c2)C1	/	-1	-9	-53	/
CCC(=O)N1C[C@@H]2[C@H](c3ccccc31)[C@H](CO)N2Cc1ccccc1OC	1	0	35*	0	19[16.7 µM]
O=C(Nc1ccc(Oc2ccccc2)cc1)c1csc([C@@H]2O[C@H](CO)[C@@H](O)[C@H]2O)n1	-1	0	2	-31*	-40
O=C(NC1CCCC1)[C@H]1[C@H](CO)[C@H]2Cn3c(ccc(-c4ccccc4)c3=O)[C@@H]1N2CC1CC1	/	-1	8	-4	/
CN(C)C(=O)[C@H]1[C@H](CO)[C@H]2Cn3c(ccc(-c4cccc(F)c4)c3=O)[C@H]2N1C(=O)c1ccccn1	1	1	-6	3	2[16.7 µM]
COc1ccc(-c2cc(C(=O)Nc3ccc(S(=O)(=O)Nc4onc(C)c4C)cc3)c3ccccc3n2)cc1	-23	/	5	-18*	-7
COc1ccc2c3c([nH]c2c1)[C@@H](CO)N(C)CC31CCN(C(=O)c2cccnc2)CC1	/	0	11	5	/
Cc1ccc(C(=O)CNc2cccc(Cl)c2)cc1	5	0	/	/	7
c1ccc(CSc2ccc(-c3ccccn3)nn2)cc1	-7	-1	-2	-17	-2
SMILES	Cneo AK release	E-sel inducer	DENV2 CPE rescue	rRNA inh HTS	miR122 inh
O=C1C(Cl)=C(NCCc2ccccc2)C(=O)c2ccccc21	2	0	5	-37*	/
COC(=O)C1=C(C)OC(N)=C(C#N)C1C1CCCCC1 (stereo not drawn)	1	/	-2	-21*	-3
CC(=O)N[C@H]1C[C@@H]2O[C@@H](CO)CC[C@@H]2O[C@@H]1CCc1ccc(-c2ccc(F)cc2)cc1	/	/	13	/	/
COc1ccc2c(-c3ccccc3)cc(SCC(=O)N(C)C)nc2c1	/	4	2	-49*	/
COc1ccc(S(=O)(=O)N[C@@H]2C=C[C@@H](CC(=O)N3CCC(Cc4ccccc4)CC3)O[C@H]2CO)cc1	95*	0	-6	-21	/
O=[N+]([O-])c1ccccc1S(=O)(=O)Nc1ccc(S(=O)(=O)N2CCOCC2)cc1	0	4	31*	4	-1
Cc1ccc(S(=O)(=O)N(C)C[C@H]2OCCCC[C@H](C)Oc3ccc(NS(=O)(=O)c4c(C)noc4C)cc3C(=O)N([C@@H](C)CO)C[C@H]2C)cc1	0	/	49*	1	-6[16.7 µM]
CC(=O)Nc1ccc(NC(=O)COC(=O)c2c3c(nc4ccccc24)CCN(Cc2ccccc2)C3)cc1	/	0	-1	/	/
CCN1[C@@H]2Cn3c(ccc(/C=C/c4ccccc4)c3=O)[C@H]1[C@@H](C(=O)NC1Cc3ccccc3C1)[C@@H]2CO	/	2	32*	-5	/
CC(C)NC(=O)N(C)C[C@H]1Oc2c(NS(=O)(=O)c3ccc(Cl)cc3)cccc2C(=O)N([C@@H](C)CO)C[C@@H]1C	105*	/	4	-3	27[16.7 µM]
Cc1ccccc1S(=O)(=O)N1C(c2ccc(Cl)cc2)CC=C(C(=O)O)C1c1cccc(Cl)c1 (stereo not drawn)	/	0	67*	-37	/
CC(C)NC(=O)N(C)C[C@@H]1OCCCC[C@H](C)Oc2ccc(NC(=O)NC3CCCCC3)cc2C(=O)N([C@@H](C)CO)C[C@H]1C	/	0	/	-3	-6[16.7 µM]
CO[C@@H]1CN(C)C(=O)c2cc(NS(=O)(=O)c3cn(C)cn3)ccc2OC[C@@H](C)N(Cc2cccc(Cl)c2)C[C@H]1C	10	0	-10	-3	/
Cc1cc(NCCCn2ccnc2)n2ncc(-c3ccc(Cl)cc3)c2n1	-12	/	/	/	-4
O=C(C1CCCC1)N1CC2(C1)[C@H](c1ccccc1)[C@H](CO)N2C(=O)CC1CC1	/	0	-6	4	/
Cc1cc(C)c2c(N)c(C(=O)c3ccccc3)oc2n1	7	/	/	/	2
Cc1c(C(=O)NCc2ccco2)oc2ccc(Br)cc12	-1	1	?	-4	4
COC(=O)[C@H]1CN(C(=O)c2ccccc2)C(=O)N1	2	/	25*	3	-2
C[C@@H]1CN([C@@H](C)CO)C(=O)c2cc(NS(=O)(=O)c3ccccc3)ccc2O[C@@H]1CN(C)S(=O)(=O)c1cccs1	2	0	-3	1	25[16.7 µM]
COc1ccc(C)cc1Nc1n[n+](-c2ccccc2)c(-c2ccc(OC)c(OC)c2OC)s1	2	0	92*	2	5
Cc1ccc(S(=O)(=O)N[C@@H]2CC[C@@H](CC(=O)NCc3ccccc3F)O[C@@H]2CO)cc1	1	1	-6	2	/
